≈ marks a conversion by molar mass, not a printed value.
How the values were obtained:
Escherichia coli [1] = test: Antibacterial activity against Escherichia coli isolate 54 by broth microdilution method; assay type: functional
Summary of the method: (§1)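 Tigecycline MICs by broth microdilution per CLSI guidelines, run in triplicate. Mueller-Hinton broth was prepared fresh less than 12 h before testing.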

Escherichia coli [2] = test: Antibacterial activity against Escherichia coli isolate 120 by broth microdilution method; assay type: functional; summary of the method: as §1
Escherichia coli [3] = test: Antibacterial activity against extended-spectrum beta-lactamase producing Escherichia coli isolate 315 by broth microdilution method; assay type: functional; summary of the method: as §1
Escherichia coli [4] = test: Antibacterial activity against extended-spectrum beta-lactamase producing Escherichia coli isolate 321 by broth microdilution method; assay type: functional; summary of the method: as §1
Escherichia coli [5] = test: Antibacterial activity against extended-spectrum beta-lactamase producing Escherichia coli isolate 322 by broth microdilution method; assay type: functional; summary of the method: as §1
Klebsiella pneumoniae [6] = test: Antibacterial activity against Klebsiella pneumoniae isolate 134 by broth microdilution method; assay type: functional; summary of the method: as §1
Klebsiella pneumoniae [7] = test: Antibacterial activity against Klebsiella pneumoniae isolate 135 by broth microdilution method; assay type: functional; summary of the method: as §1
Klebsiella pneumoniae [8] = test: Antibacterial activity against extended-spectrum beta-lactamase producing Klebsiella pneumoniae isolate 255 by broth microdilution method; assay type: functional; summary of the method: as §1
Klebsiella pneumoniae [9] = test: Antibacterial activity against extended-spectrum beta-lactamase producing Klebsiella pneumoniae isolate 266 by broth microdilution method; assay type: functional; summary of the method: as §1
Klebsiella pneumoniae [10] = test: Antibacterial activity against extended-spectrum beta-lactamase producing Klebsiella pneumoniae isolate 320 by broth microdilution method; assay type: functional; summary of the method: as §1
Klebsiella pneumoniae [11] = test: Antibacterial activity against carbapenemase producing Klebsiella pneumoniae isolate 321 by broth microdilution method; assay type: functional; summary of the method: as §1
[12] = Ratio of fAUC to MIC in Escherichia coli isolate 54-infected ICR mouse at 80% maximal effective concentration; assay type: functional
Summary of the method: (§2)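 EI50, EI80 and the static exposure were read from fitted curves. Free AUC came from earlier mouse PK using concentration-dependent protein binding set at Cmax. MICs were run in triplicate by CLSI broth microdilution in Mueller-Hinton broth prepared <12 h before testing, or by Etest.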

[13] = Half life in ICR mouse at 50 mg/kg, sc; assay type: ADME, organism-based; design: dose 50 mg/kg, route subcutaneous; details: in vivo
[14] = Ratio of fAUC to MIC in Escherichia coli isolate 120-infected ICR mouse at 80% maximal effective concentration; assay type: functional; summary of the method: as §2
[15] = Ratio of fAUC to MIC in extended-spectrum beta-lactamase producing Escherichia coli isolate 315-infected ICR mouse at 80% maximal effective concentration; assay type: functional; summary of the method: as §2
[16] = Ratio of fAUC to MIC in extended-spectrum beta-lactamase producing Escherichia coli isolate 321-infected ICR mouse at 80% maximal effective concentration; assay type: functional; summary of the method: as §2
[17] = Ratio of fAUC to MIC in extended-spectrum beta-lactamase producing Escherichia coli isolate 322-infected ICR mouse at 80% maximal effective concentration; assay type: functional; summary of the method: as §2
[18] = Ratio of fAUC to MIC in Klebsiella pneumoniae isolate 134-infected ICR mouse at 80% maximal effective concentration; assay type: functional; summary of the method: as §2
[19] = Ratio of fAUC to MIC in Klebsiella pneumoniae isolate 135-infected ICR mouse at 80% maximal effective concentration; assay type: functional; summary of the method: as §2
[20] = Ratio of fAUC to MIC in extended-spectrum beta-lactamase producing Klebsiella pneumoniae isolate 255-infected ICR mouse at 80% maximal effective concentration; assay type: functional; summary of the method: as §2
[21] = Ratio of fAUC to MIC in extended-spectrum beta-lactamase producing Klebsiella pneumoniae isolate 266-infected ICR mouse at 80% maximal effective concentration; assay type: functional; summary of the method: as §2
[22] = Ratio of fAUC to MIC in extended-spectrum beta-lactamase producing Klebsiella pneumoniae isolate 320-infected ICR mouse at 80% maximal effective concentration; assay type: functional; summary of the method: as §2
[23] = Ratio of fAUC to MIC in carbapenemase producing Klebsiella pneumoniae isolate 321-infected ICR mouse at 80% maximal effective concentration; assay type: functional; summary of the method: as §2
[24] = Ratio of fAUC to MIC in Escherichia coli isolate 54-infected ICR mouse at 50% maximal effective concentration; assay type: functional; summary of the method: as §2
[25] = Ratio of fAUC to MIC in Escherichia coli isolate 120-infected ICR mouse at 50% maximal effective concentration; assay type: functional; summary of the method: as §2
[26] = Ratio of fAUC to MIC in extended-spectrum beta-lactamase producing Escherichia coli isolate 315-infected ICR mouse at 50% maximal effective concentration; assay type: functional; summary of the method: as §2
[27] = Ratio of fAUC to MIC in extended-spectrum beta-lactamase producing Escherichia coli isolate 321-infected ICR mouse at 50% maximal effective concentration; assay type: functional; summary of the method: as §2
[28] = Ratio of fAUC to MIC in extended-spectrum beta-lactamase producing Escherichia coli isolate 322-infected ICR mouse at 50% maximal effective concentration; assay type: functional; summary of the method: as §2
[29] = Ratio of fAUC to MIC in Klebsiella pneumoniae isolate 134-infected ICR mouse at 50% maximal effective concentration; assay type: functional; summary of the method: as §2

CN(C)c1cc(NC(=O)CNC(C)(C)C)c(O)c2c1C[C@H]1C[C@H]3[C@H](N(C)C)C(O)=C(C(N)=O)C(=O)[C@@]3(O)C(O)=C1C2=O [TIGECYCLINE]
MIC (Escherichia coli [1]): 0.25 µg/mL (≈ 0.427 µM)
MIC (Escherichia coli [2]): 0.125 µg/mL (≈ 0.213 µM)
MIC (Escherichia coli [3]): 0.5 µg/mL (≈ 0.854 µM)
MIC (Escherichia coli [4]): 0.25 µg/mL (≈ 0.427 µM)
MIC (Escherichia coli [5]): 0.25 µg/mL (≈ 0.427 µM)
MIC (Klebsiella pneumoniae [6]): 0.5 µg/mL (≈ 0.854 µM)
MIC (Klebsiella pneumoniae [7]): 0.5 µg/mL (≈ 0.854 µM)
MIC (Klebsiella pneumoniae [8]): 2 µg/mL (≈ 3.41 µM)
MIC (Klebsiella pneumoniae [9]): 0.5 µg/mL (≈ 0.854 µM)
MIC (Klebsiella pneumoniae [10]): 2 µg/mL (≈ 3.41 µM)
MIC (Klebsiella pneumoniae [11]): 0.5 µg/mL (≈ 0.854 µM)
fAUC/MIC [12]: 7.7
half-life [13]: 594 min
fAUC/MIC [14]: 7.3
fAUC/MIC [15]: 4.46
fAUC/MIC [16]: 9.07
fAUC/MIC [17]: 10.6
fAUC/MIC [18]: 10
fAUC/MIC [19]: 7.78
fAUC/MIC [20]: 4.81
fAUC/MIC [21]: 7.15
fAUC/MIC [22]: 3.27
fAUC/MIC [23]: 7.48
fAUC/MIC [24]: 5.19
fAUC/MIC [25]: 3.7
fAUC/MIC [26]: 3.71
fAUC/MIC [27]: 6.4
fAUC/MIC [28]: 6.27
fAUC/MIC [29]: 5.91

Reference: ChEMBL document CHEMBL1649475, “In vivo pharmacodynamic profile of tigecycline against phenotypically diverse Escherichia coli and Klebsiella pneumoniae isolates” (Antimicrob Agents Chemother, 2009)
